Measurements from ChEMBL document CHEMBL1144889 (J Med Chem, 2003).

How the values were obtained:
Glucocorticoid receptor [1] = target: T1, Glucocorticoid receptor (Homo sapiens, UniProt P04150); test: Transcriptional repression in HepG2 cells expressing human glucocorticoid receptor; format: functional, cell-based
T1 sequence (P04150 whole entry): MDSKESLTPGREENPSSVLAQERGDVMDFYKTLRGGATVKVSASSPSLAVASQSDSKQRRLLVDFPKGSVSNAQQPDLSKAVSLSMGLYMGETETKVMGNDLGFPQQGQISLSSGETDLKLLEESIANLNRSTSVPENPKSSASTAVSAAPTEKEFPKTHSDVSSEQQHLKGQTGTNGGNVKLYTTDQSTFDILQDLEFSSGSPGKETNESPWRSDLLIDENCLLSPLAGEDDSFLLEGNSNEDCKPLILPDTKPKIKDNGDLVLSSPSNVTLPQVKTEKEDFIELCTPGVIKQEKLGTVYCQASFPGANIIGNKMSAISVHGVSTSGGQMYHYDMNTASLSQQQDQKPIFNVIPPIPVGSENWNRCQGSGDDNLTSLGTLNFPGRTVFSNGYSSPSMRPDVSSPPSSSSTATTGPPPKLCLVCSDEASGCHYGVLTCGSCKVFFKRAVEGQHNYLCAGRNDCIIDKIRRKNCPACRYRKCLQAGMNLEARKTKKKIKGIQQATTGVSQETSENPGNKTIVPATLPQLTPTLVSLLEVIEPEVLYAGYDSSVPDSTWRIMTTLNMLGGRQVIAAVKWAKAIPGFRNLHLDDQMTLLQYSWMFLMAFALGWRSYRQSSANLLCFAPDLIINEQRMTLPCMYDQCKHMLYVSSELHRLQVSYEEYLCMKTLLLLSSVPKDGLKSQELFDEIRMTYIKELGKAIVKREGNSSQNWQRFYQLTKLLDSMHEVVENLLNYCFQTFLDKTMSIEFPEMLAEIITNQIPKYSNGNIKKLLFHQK

Progesterone receptor = target: T2, Progesterone receptor (Homo sapiens, UniProt P06401); test: Displacement of [3H]progesterone from human Progesterone receptor A
T2 sequence (P06401 whole entry): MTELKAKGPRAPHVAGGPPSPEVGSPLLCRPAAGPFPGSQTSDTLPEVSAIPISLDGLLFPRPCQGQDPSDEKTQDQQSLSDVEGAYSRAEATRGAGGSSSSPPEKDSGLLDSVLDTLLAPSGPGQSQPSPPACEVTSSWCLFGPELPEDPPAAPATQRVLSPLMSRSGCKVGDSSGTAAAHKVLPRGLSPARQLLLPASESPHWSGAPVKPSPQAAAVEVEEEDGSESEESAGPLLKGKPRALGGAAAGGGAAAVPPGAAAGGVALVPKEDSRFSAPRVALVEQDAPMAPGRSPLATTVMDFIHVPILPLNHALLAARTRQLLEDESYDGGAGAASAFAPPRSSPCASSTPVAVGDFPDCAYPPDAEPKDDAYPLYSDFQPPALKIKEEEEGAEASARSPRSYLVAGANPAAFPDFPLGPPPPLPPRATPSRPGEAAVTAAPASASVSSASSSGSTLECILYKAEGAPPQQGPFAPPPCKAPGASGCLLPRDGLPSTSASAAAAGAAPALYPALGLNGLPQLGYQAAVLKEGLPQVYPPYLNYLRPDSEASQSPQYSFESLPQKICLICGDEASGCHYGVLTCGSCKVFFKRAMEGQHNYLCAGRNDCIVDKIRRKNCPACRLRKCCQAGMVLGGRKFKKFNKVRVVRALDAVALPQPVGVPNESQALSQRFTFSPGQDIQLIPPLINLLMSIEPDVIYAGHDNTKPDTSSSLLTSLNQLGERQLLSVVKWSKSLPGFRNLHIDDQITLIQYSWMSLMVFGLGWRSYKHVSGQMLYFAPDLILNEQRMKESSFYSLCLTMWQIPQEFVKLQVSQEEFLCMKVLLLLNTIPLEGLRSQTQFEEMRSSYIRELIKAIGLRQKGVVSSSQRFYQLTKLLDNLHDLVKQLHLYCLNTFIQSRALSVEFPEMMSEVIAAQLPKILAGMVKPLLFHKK

Glucocorticoid receptor [2] = target: T1, Glucocorticoid receptor; test: Binding affinity towards human glucocorticoid receptor (GR) was determined using [3H]dexamethasone as radioligand in […] cells; format: cell-based
[3] = Binding affinity towards estradiol receptor (Estrogen receptor); set-up: species or system Homo sapiens
In short: (§1)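 Competition radioligand binding; tracers [3H]aldosterone (MR) and [3H]estradiol (ER). Bound ligand collected on hydroxyapatite, washed with ice-cold buffer, counted by scintillation. IC50 obtained from Hill analysis of binding curves, Ki from Cheng-Prusoff. Mean of two experiments in triplicate, single triplicate run, or ≥3 experiments in triplicate.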

[4] = Binding affinity towards aldosterone receptor (Mineralocorticoid receptor); set-up: species or system Homo sapiens; in short: as §1
Glucocorticoid receptor [5] = target: T1, Glucocorticoid receptor; test: Transcriptional activation in CV-1 cells expressing human glucocorticoid receptor; format: functional, cell-based
In short: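 Cotransfection of an hGR receptor plasmid with a luciferase reporter driven by the MMTV promoter (four GREs) in CV-1 cells. Seven-point half-log concentration-response curves. EC50 taken as half-maximal response. Efficacy expressed as % of the dexamethasone maximum. Mean of two experiments in triplicate, single triplicate run, or ≥3 experiments in triplicate.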

[6] = target: T3, Glucocorticoid receptor (Homo sapiens) (UniProt P04150); test: Transcriptional activation in CV-1 cells expressing human glucocorticoid receptor compared to Dexamethasone; format: functional, cell-based
T3 sequence (whole entry): T1 sequence (P04150 whole entry)
In short: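 GRE activation co-transfection in CV-1 cells: hGR receptor plasmid plus a luciferase reporter driven by part of the MMTV promoter (four GRE sites, no known AP-1 or NFκB affinity). Full seven-point, half-log concentration-response curves run in triplicate. EC50 is the concentration at half-maximal response; efficacy is given as % of the dexamethasone maximal response.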

Androgen receptor = target: T4, Androgen receptor (Homo sapiens, UniProt P10275); test: Binding affinity towards testosterone receptor
T4 sequence (P10275 whole entry): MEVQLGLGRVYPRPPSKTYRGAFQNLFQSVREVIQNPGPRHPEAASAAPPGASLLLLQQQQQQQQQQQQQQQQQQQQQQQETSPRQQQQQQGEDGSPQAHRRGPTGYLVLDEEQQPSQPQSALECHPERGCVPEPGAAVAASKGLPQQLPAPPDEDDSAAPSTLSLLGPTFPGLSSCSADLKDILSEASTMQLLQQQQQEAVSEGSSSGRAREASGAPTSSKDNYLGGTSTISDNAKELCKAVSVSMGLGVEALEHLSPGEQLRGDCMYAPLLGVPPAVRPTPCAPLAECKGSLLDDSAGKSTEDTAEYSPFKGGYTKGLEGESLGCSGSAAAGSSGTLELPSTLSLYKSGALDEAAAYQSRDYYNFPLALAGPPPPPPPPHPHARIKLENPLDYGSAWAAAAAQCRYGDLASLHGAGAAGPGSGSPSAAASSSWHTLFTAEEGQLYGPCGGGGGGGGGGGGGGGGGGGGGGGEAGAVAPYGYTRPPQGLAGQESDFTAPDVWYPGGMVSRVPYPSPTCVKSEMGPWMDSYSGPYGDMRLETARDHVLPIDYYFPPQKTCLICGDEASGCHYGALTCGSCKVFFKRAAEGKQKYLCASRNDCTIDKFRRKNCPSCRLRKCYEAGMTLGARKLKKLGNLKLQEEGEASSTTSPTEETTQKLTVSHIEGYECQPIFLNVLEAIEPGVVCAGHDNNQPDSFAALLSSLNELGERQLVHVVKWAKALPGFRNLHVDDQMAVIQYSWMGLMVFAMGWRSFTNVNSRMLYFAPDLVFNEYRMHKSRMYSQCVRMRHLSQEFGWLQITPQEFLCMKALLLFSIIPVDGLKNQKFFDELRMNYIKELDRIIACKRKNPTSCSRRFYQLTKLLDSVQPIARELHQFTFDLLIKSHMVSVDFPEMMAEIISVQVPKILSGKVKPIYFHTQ

C=CCC1Oc2ccc(Cl)c(OC)c2-c2ccc3c(c21)C(C)=CC(C)(C)N3 (configuration not stated)
EC50 (Glucocorticoid receptor [1]): 0.094 µM
Ki (Progesterone receptor): 0.029 µM
Ki (Glucocorticoid receptor [2]): 0.00542 µM

C=CCC1Oc2ccc(C(=O)OC)c(OC)c2-c2ccc3c(c21)C(C)=CC(C)(C)N3 (configuration not stated)
EC50 (Glucocorticoid receptor [1]): 0.1 µM

C#CCOc1ccc2c(c1OC)-c1ccc3c(c1C(CC=C)O2)C(C)=CC(C)(C)N3 (configuration not stated)
EC50 (Glucocorticoid receptor [1]): 0.16 µM

C=CCC1Oc2c(C)ccc(OC)c2-c2ccc3c(c21)C(C)=CC(C)(C)N3 (configuration not stated)
EC50 (Glucocorticoid receptor [1]): 0.081 µM
Ki (Progesterone receptor): > 5 µM

C=CCC1Oc2ccc(Br)c(OC)c2-c2ccc3c(c21)C(C)=CC(C)(C)N3 (configuration not stated)
EC50 (Glucocorticoid receptor [1]): 0.082 µM
Ki (Progesterone receptor): 0.034 µM

C[C@]12C=CC(=O)C=C1CCC1[C@@H]2[C@@H](O)C[C@@]2(C)[C@H]1CC[C@]2(O)C(=O)CO (single isomer, unassigned) [PREDNISOLONE]
Ki [3]: > 1 µM
Ki [4]: 0.037 µM

C=CCC1Oc2cccc(O)c2-c2ccc3c(c21)C(C)=CC(C)(C)N3 (configuration not stated)
EC50 (Glucocorticoid receptor [5]): 0.55 µM
Efficacy [6]: 29%
Ki [3]: > 1 µM
EC50 (Glucocorticoid receptor [1]): 0.25 µM
Ki [4]: 1.37 µM
Ki (Androgen receptor): 2.06 µM
Ki (Glucocorticoid receptor [2]): 0.0276 µM

C=CCC1Oc2ccc(OC)c(OC)c2-c2ccc3c(c21)C(C)=CC(C)(C)N3 (configuration not stated)
EC50 (Glucocorticoid receptor [1]): 0.12 µM

C=CCC1Oc2cccc(SC)c2-c2ccc3c(c21)C(C)=CC(C)(C)N3 (configuration not stated)
EC50 (Glucocorticoid receptor [5]): 0.123 µM
Efficacy [6]: 60%
Ki [3]: > 1 µM
EC50 (Glucocorticoid receptor [1]): 0.018 µM
Ki [4]: 0.0938 µM
Ki (Androgen receptor): 2.46 µM

C=CCC1Oc2cccc(C#N)c2-c2ccc3c(c21)C(C)=CC(C)(C)N3 (configuration not stated)
EC50 (Glucocorticoid receptor [5]): 0.195 µM
Efficacy [6]: 87%
Ki [3]: > 1 µM
EC50 (Glucocorticoid receptor [1]): 0.06 µM
Ki [4]: > 5 µM
Ki (Androgen receptor): > 5 µM

C=CCC1Oc2ccc(OCC#N)c(OC)c2-c2ccc3c(c21)C(C)=CC(C)(C)N3 (configuration not stated)
EC50 (Glucocorticoid receptor [1]): 0.13 µM
Ki (Progesterone receptor): 3.08 µM
Ki (Glucocorticoid receptor [2]): 0.051 µM

C=CCC1Oc2ccccc2-c2ccc3c(c21)C(C)=CC(C)(C)N3 (configuration not stated)
EC50 (Glucocorticoid receptor [5]): > 0.3 µM
Efficacy [6]: 2%
Ki [3]: > 1 µM
EC50 (Glucocorticoid receptor [1]): 0.35 µM
Ki [4]: > 5 µM
Ki (Androgen receptor): > 5 µM
Ki (Glucocorticoid receptor [2]): 0.0338 µM

C=CCC1Oc2cccc(Cl)c2-c2ccc3c(c21)C(C)=CC(C)(C)N3 (configuration not stated)
EC50 (Glucocorticoid receptor [1]): 0.045 µM

C=CCC1Oc2cccc(NC)c2-c2ccc3c(c21)C(C)=CC(C)(C)N3 (configuration not stated)
EC50 (Glucocorticoid receptor [5]): 0.032 µM
Efficacy [6]: 60%
Ki [3]: > 1 µM
EC50 (Glucocorticoid receptor [1]): 0.019 µM
Ki [4]: 0.251 µM
Ki (Progesterone receptor): 2.92 µM
Ki (Androgen receptor): 2.59 µM
Ki (Glucocorticoid receptor [2]): 0.007 µM

C=CCC1Oc2c(Br)ccc(OC)c2-c2ccc3c(c21)C(C)=CC(C)(C)N3 (configuration not stated)
EC50 (Glucocorticoid receptor [1]): 0.059 µM
Ki (Progesterone receptor): > 5 µM

C=CCC1Oc2c(Br)cc(O)c(Cl)c2-c2ccc3c(c21)C(C)=CC(C)(C)N3 (configuration not stated)
Ki (Progesterone receptor): 0.022 µM

C=CCOc1ccc2c(c1OC)-c1ccc3c(c1C(CC=C)O2)C(C)=CC(C)(C)N3 (configuration not stated)
EC50 (Glucocorticoid receptor [1]): 0.14 µM

C#CCOc1cccc2c1-c1ccc3c(c1C(CC=C)O2)C(C)=CC(C)(C)N3 (configuration not stated)
EC50 (Glucocorticoid receptor [5]): > 0.3 µM
Efficacy [6]: 9%
EC50 (Glucocorticoid receptor [1]): 0.27 µM
Ki (Glucocorticoid receptor [2]): 0.0042 µM

C#Cc1cccc2c1-c1ccc3c(c1C(CC=C)O2)C(C)=CC(C)(C)N3 (configuration not stated)
EC50 (Glucocorticoid receptor [5]): 0.13 µM
Efficacy [6]: 92%
Ki [3]: > 1 µM
EC50 (Glucocorticoid receptor [1]): 0.059 µM
Ki [4]: 0.35 µM
Ki (Progesterone receptor): 2.4 µM
Ki (Androgen receptor): 0.65 µM
Ki (Glucocorticoid receptor [2]): 0.0069 µM

C=CCC1Oc2ccc(CO)c(OC)c2-c2ccc3c(c21)C(C)=CC(C)(C)N3 (configuration not stated)
EC50 (Glucocorticoid receptor [1]): 0.053 µM
Ki (Progesterone receptor): 0.1 µM
Ki (Glucocorticoid receptor [2]): 0.0066 µM

C=CCC1Oc2cccc(CO)c2-c2ccc3c(c21)C(C)=CC(C)(C)N3 (configuration not stated)
EC50 (Glucocorticoid receptor [5]): 0.061 µM
Efficacy [6]: 69%
Ki [3]: > 1 µM
EC50 (Glucocorticoid receptor [1]): 0.019 µM
Ki [4]: 0.292 µM
Ki (Androgen receptor): 1.32 µM
Ki (Glucocorticoid receptor [2]): 0.0023 µM

C=CCC1Oc2c(C=C)ccc(OC)c2-c2ccc3c(c21)C(C)=CC(C)(C)N3 (configuration not stated)
EC50 (Glucocorticoid receptor [1]): 0.156 µM
Ki (Progesterone receptor): 0.45 µM
Ki (Glucocorticoid receptor [2]): 0.034 µM

C=CCC1Oc2cccc(C=C)c2-c2ccc3c(c21)C(C)=CC(C)(C)N3 (configuration not stated)
EC50 (Glucocorticoid receptor [5]): 0.017 µM
Efficacy [6]: 50%
Ki [3]: > 1 µM
EC50 (Glucocorticoid receptor [1]): 0.012 µM
Ki [4]: 0.057 µM
Ki (Progesterone receptor): 0.435 µM
Ki (Androgen receptor): 0.239 µM
Ki (Glucocorticoid receptor [2]): 0.0044 µM
